Compound activity (PubChem BioAssay)
A selection: hits, their analogues and other compounds. The true share with any hit is near 1.7%.
PABP FP inh – PABP-poly(A) binding inhibition. inhibition, % at 35 µM. P11940. PABP-poly(A) RNA binding, fluorescence polarization. AID 2014. 290,000 compounds, 1% hits;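 further: calls also rest on retests at 20 µM and on dose response follow-up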
Target sequence (P11940 whole entry, looked up): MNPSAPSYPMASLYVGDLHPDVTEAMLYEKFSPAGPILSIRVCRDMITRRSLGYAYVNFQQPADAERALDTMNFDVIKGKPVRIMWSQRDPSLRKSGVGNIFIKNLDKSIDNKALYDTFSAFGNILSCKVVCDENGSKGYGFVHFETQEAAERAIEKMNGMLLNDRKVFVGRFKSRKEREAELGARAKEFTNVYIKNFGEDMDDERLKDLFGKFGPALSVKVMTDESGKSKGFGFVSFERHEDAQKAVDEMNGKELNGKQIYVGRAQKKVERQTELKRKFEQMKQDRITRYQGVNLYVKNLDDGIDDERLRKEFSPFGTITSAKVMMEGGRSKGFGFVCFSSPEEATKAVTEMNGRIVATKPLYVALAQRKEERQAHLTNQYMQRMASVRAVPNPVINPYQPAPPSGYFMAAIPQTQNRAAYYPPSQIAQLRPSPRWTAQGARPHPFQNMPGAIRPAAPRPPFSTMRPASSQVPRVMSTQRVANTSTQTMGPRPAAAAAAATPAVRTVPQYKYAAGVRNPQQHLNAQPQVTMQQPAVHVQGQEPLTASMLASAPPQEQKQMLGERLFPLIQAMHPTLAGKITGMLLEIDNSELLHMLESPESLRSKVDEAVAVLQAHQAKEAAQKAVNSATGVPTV
MLLE-PAM2 inh – inhibitors of microRNA-mediated deadenylation, human PABP1 MLLE binding. P11940. GST-MLLE / FITC-PAM2 fluorescence polarization. inhibition, % at 20 µM. 360,000 compounds, 0.36% hits; in the data active means inhibition above about 35%, passing the limit was not always enough
MT1-MMP act inh – inhibitors of human MT1-MMP activation; AID 651647; HT1080 RFP-PRO-GFP cells, GFP/RFP ratio fluorescence, overnight; percent of plate control window, DMSO zero; GFP/RFP ratio change, % at 20 µM; P50281; 360,000 compounds, 0.061% hits;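 active means GFP/RFP ratio change of at least 30% with cell ATP level not reduced by more than half and red fluorescence within 50% of control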
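Read-out: GFP/RFP fluorescence ratio; Test system: RFP-PRO-GFP reporter HT1080 cells; Compound dosing: single-point 20 µM compound, 1% DMSO; Times: overnight compound exposure at 37 °C.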
SKN-1 inh – C. elegans SKN-1 inhibition; C. elegans VP596 Pgst-4::GFP/RFP ratio, acrylamide-induced, 24 h; inhibition, % at 21.8 µM; 360,000 compounds, 0.49% hits;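 active means interference check ratio from 0.5 to 1.5 plus GFP to RFP signal ratio inhibition reaching or exceeding a fixed threshold, cut at about 30% in these data, passing the limit was not always enough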
eIF4H inh – inhibitors of RNA binding by human eIF4H | AID 2012 | inhibition, % at 35 µM | Q15056 | eIF4H fluorescence polarization binding assay | 290,000 compounds, 0.94% hits;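 further: calls also rest on retests at 20 µM and on dose response follow-up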
Of the large screens only hits and unclear results are named; the others gave an inactive call. Unless noted, how the calls were made is not given here.

Cc1ccc(-c2nc(=S)c3c(n2CCN2CCOCC2)CC(C)(C)OC3)cc1	SKN-1 inh 36
O=C(NNc1ccc(Cl)cc1)c1sccc1Cl	MLLE-PAM2 inh 42
CCOC(=O)c1cn2ccc(C)cc2n1	none
Cc1ccc(C(=O)O/N=C(\N)c2ccccn2)c(Cl)c1	none
Cc1cc(C)cc(N2C(=O)CC(Sc3ccccc3C(=O)O)C2=O)c1 (stereo not given)	MLLE-PAM2 inh 41
CCC(C)Sc1nnc(NS(=O)(=O)Cc2ccccc2)s1 (stereo not given)	none
CCN(CCO)c1ncnc2c1sc1nc(C(C)C)c3c(c12)CC(C)(C)OC3	none
O=C(NC(=S)NCC1CCCO1)c1ccccc1[N+](=O)[O-] (stereo not given)	none
CC(C)c1onc(C(=O)NC2CCCC2)c1[N+](=O)[O-]	PABP FP inh 55, eIF4H inh 8.3
Cc1ccc(CN2C(=O)N/C(=C/c3ccc(-c4ccc(C(=O)O)cc4)o3)C2=O)cc1	PABP FP inh 46.5, eIF4H inh 68.6
N/C(=N\OC(=O)c1ccc(Cl)cc1Cl)c1ccccn1	SKN-1 inh 52
Cc1nn(C)cc1C(=O)Nc1ccc2c(c1)OCCO2	none
CC(=O)Nc1nonc1NC(=O)CSc1nc2ccccc2o1	none
CCN(C(=O)C(C)N1C(=O)/C(=C/c2ccco2)SC1=S)C1CCS(=O)(=O)C1 (stereo not given)	PABP FP inh 32, eIF4H inh 54
Cc1ccc(C)c(S(=O)(=O)N2CCCC2CNC(=O)C(=O)NCC2CCCO2)c1 (stereo not given)	none (no result: PABP FP inh, eIF4H inh)
CCOc1ccc(S(=O)(=O)NC2CCCCCC2)cc1	none
COCc1cc(Sc2ccc(OC)cc2)nc(-c2ccccc2)n1	eIF4H inh active
O=C(Nc1nccs1)c1ccc(-c2ccc(F)cc2)o1	PABP FP inh inconclusive, SKN-1 inh 52
CCO/N=C1\C(=O)N(c2ccccc2)c2ccccc21	none
NC(=S)N=Nc1c(O)[nH]c2ccccc12	none
O=C(CSc1nnc2c3ccccc3c3ccccc3c2n1)Nc1ccccc1F	eIF4H inh 85
CCN(CC)C(=O)CSc1nc(-c2ccccc2)cc(=O)[nH]1	none
CCCN(CC(=O)Nc1ccccc1C)C(=O)C1CC(=O)N(c2cccc(C)c2C)C1 (stereo not given)	none (no result: PABP FP inh, eIF4H inh)
COc1ccc(C)c2sc(=NC(=O)c3ccccc3)n(C)c12	none
Cc1cc(C)n2nc(SCc3cc(=O)oc4cc(O)ccc34)nc2n1	PABP FP inh 46, eIF4H inh inconclusive (no result: MLLE-PAM2 inh, MT1-MMP act inh, SKN-1 inh)
c1coc(-c2nnc3sc(Cc4cccs4)nn23)c1	PABP FP inh 64, eIF4H inh 77
COC(=O)c1sccc1NC(=S)Nc1cc(C)cc(C)c1	MLLE-PAM2 inh 38
COc1ccc(CCNC(=O)CSc2nnc(-c3ccco3)c(-c3ccco3)n2)cc1OC	PABP FP inh 48, eIF4H inh 84 (no result: MLLE-PAM2 inh, MT1-MMP act inh, SKN-1 inh)
CCNC(=O)C1(C)CCCN(Cc2csc(-c3ccccc3)n2)C1 (stereo not given)	none (no result: PABP FP inh, eIF4H inh)
O=C1c2ccccc2C(=O)c2c1cccc2N(CCO)CCO	PABP FP inh inconclusive, MLLE-PAM2 inh 41, eIF4H inh inconclusive
O=C(N/C(=C\c1ccccc1)C(=O)N1CCOCC1)c1cccc(Br)c1	none
Cc1[nH]c2ccccc2c1N=Nc1ccc(F)cc1	SKN-1 inh 87
CN1CCCCc2c1[nH]c1ccccc1c2=O	PABP FP inh 69.2, eIF4H inh 59.1
COc1cccc(-c2cccc(NC(=O)C3CCN(CC4CCOC4)CC3)c2)c1 (stereo not given)	SKN-1 inh 46.5
COc1ccccc1N1CCN(S(=O)(=O)c2ccc(-n3cnnn3)cc2)CC1	eIF4H inh 71
CCCN1C(=O)c2ccccc2NC1c1ccc(Cl)c(Cl)c1 (stereo not given)	none
CC(C)c1ccc(N2C(=O)CC(Sc3ncccn3)C2=O)cc1 (stereo not given)	MLLE-PAM2 inh 39
Cc1nc2ccc(S(=O)(=O)N3CCCCC3)cc2s1	none
COc1cc(C(=O)NCC(=O)N/N=C/c2cccnc2)cc(OC)c1OC	none
Oc1cccc(NC(=S)N=Nc2c(O)[nH]c3ccccc23)c1	MLLE-PAM2 inh 38.2
COC(=O)c1sccc1NC(=S)Nc1ccccc1	none
CN(C)c1ccc(/C=N/Nc2cccc(C(=O)O)c2)cc1	none
CCCCCCCCNCCS(=O)(=O)NCc1ccc(OC)cc1	none (no result: PABP FP inh, eIF4H inh)
C[c-]1[c-](C)[c-](C)[c-](C)[c-]1C.[Fe].c1cc2nccc(N3CCCC3)[c-]2c1 (stereo not given)	PABP FP inh 129, MLLE-PAM2 inh 64, eIF4H inh 104
COc1ccc(N=C2NN=C(c3c(C)[nH]c4ccccc34)CS2)cc1	none
CCOC(=O)c1c2ccccc2[n+]([O-])n1CCO	none (no result: PABP FP inh, eIF4H inh)
Cc1ccc(CNC(=O)c2cc(S(=O)(=O)N3CCCCC3)ccc2N2CCOCC2)cc1	none (no result: PABP FP inh, eIF4H inh)
COCc1cc(=O)[nH]c(SCCS(=O)(=O)c2ccc(Cl)cc2Cl)n1	MLLE-PAM2 inh 38
O=c1cc(C(F)(F)F)[nH]c2ccc(C(F)(F)F)cc12	none
NC(=O)CN(c1ccccc1)C1SC(=O)N(Cc2ccccc2)C1=O (stereo not given)	MLLE-PAM2 inh 45
COc1ccc(-c2csc(Nc3ccccc3)n2)cc1	SKN-1 inh 35.5
CC(NCc1cc(Br)ccc1OCC(=O)NCc1ccccc1)c1ccccc1 (stereo not given)	none
O=C(O)c1ccc(-c2ccc(/C=N/Nc3ccc([N+](=O)[O-])cc3)o2)cc1	none
Cc1ccc(N2C(=O)SC(N(CC(=O)O)c3cccc(C)c3)C2=O)cc1 (stereo not given)	none
CC(C)c1nnc(NC(=O)C2c3ccccc3Oc3ccccc32)s1	none
CC[C@]12CCCN3CCc4c(n(c5ccccc45)[C@](O)(C(=O)OC)C1)[C@@H]32	none (no result: PABP FP inh, eIF4H inh)
Clc1ccc(Cc2noc(-c3cccs3)n2)cc1	SKN-1 inh 82
COc1ccc(/C=N\Nc2ccccn2)c(OC)c1	none
CC(=O)c1cn(C)c(=O)[nH]c1=O	none
O=C1/C(=C\c2ccco2)SC(=S)N1C1CCS(=O)(=O)C1 (stereo not given)	PABP FP inh 73, eIF4H inh 94
CN(C)c1ccc(C(C(=O)NC2CCCC2)N(C(=O)c2ccco2)C2CC2)cc1 (stereo not given)	none
c1ccc(N=Nc2ccc3cccccc2-3)cc1	SKN-1 inh 45.4 (no result: PABP FP inh, eIF4H inh)
Cc1occc1-c1nnc(SC(C)C(=O)Nc2ccccc2F)o1 (stereo not given)	none (no result: PABP FP inh, eIF4H inh)
CCc1c(C(C)S(=O)(=O)c2ccccc2)[nH]c(=O)n1CC (stereo not given)	MLLE-PAM2 inh 40
CCCCn1c(N)c(N(CCOC)C(=O)CC2CCCCC2)c(=O)[nH]c1=O	none (no result: PABP FP inh, eIF4H inh)
